Measured values from ChEMBL document CHEMBL4665848, “Constituents of Bupleurum praealtum and Bupleurum veronense with Potential Immunomodulatory Activity” (J Nat Prod, 2020).
Activity calls are given as the source filed them. No cut-off for these calls is given here.

Experiments:
[1] = system: Peritoneal macrophage; test: Cytotoxicity against Wistar rat peritoneal macrophages assessed as reduction in cell viability at 10^-5 to 10^-1 mM after 24 hrs by MTT assay; format: cell-based; conditions: dose 0.00001-0.1 mM
Method in brief: (§1)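 Freshly isolated primary rat spleen lymphocytes and peritoneal macrophages, cultured separately. Read-out is MTT metabolism, taken as mitochondrial reductase activity. Values are mean percentages with SD, relative to RPMI-treated control cells.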

[2] = Cytotoxicity against Wistar rat splenocytes assessed as reduction in cell viability at 10^-5 to 10^-1 mM after 24 hrs by MTT assay; format: tissue-based; conditions: splenocyte, dose 0.00001-0.1 mM; method in brief: as §1
[3] = Cytotoxicity against Wistar rat splenocytes assessed as lysosomal activity at 10^-5 to 10^-1 mM after 24 hrs by neutral red dye-based assay; format: tissue-based; conditions: splenocyte, dose 0.00001-0.1 mM
Method in brief: (§2)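 Freshly isolated primary rat splenocytes and peritoneal macrophages. Read-out is neutral red accumulation, taken as lysosomal function. Results are compared with RPMI-treated control cells.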

[4] = system: Peritoneal macrophage; test: Cytotoxicity against Wistar rat peritoneal macrophages assessed as assessed as lysosomal activity at 10^-5 to 10^-1 mM after 24 hrs by neutral red dye-based assay; format: cell-based; conditions: dose 0.00001-0.1 mM; method in brief: as §2
[5] = system: Peritoneal macrophage; test: Inhibition of MPO in Wistar rat peritoneal macrophages assessed as oxidation of 1,2-diaminobenzene at 10^-5 to 10^-1 mM; format: tissue-based; conditions: dose mM 0.00001-0.1, time 24.0 hrs
[6] = Cytotoxicity against Wistar rat splenocytes assessed as reduction in cell viability at 100 uM after 24 hrs by MTT assay; format: tissue-based; conditions: splenocyte; method in brief: as §1
[7] = Cytotoxicity against Wistar rat splenocytes assessed as lysosomal activity at 100 uM after 24 hrs by neutral red dye-based assay; format: tissue-based; conditions: splenocyte; method in brief: as §2
[8] = system: Peritoneal macrophage; test: Cytotoxicity against Wistar rat peritoneal macrophages assessed as lysosomal activity at 100 uM after 24 hrs by neutral red dye-based assay; format: cell-based; method in brief: as §2
[9] = system: Peritoneal macrophage; test: Cytotoxicity against Wistar rat peritoneal macrophages assessed as reduction in cell viability at 100 uM after 24 hrs by MTT assay; format: cell-based; method in brief: as §1
[10] = system: Peritoneal macrophage; test: Cytotoxicity against Wistar rat peritoneal macrophages assessed as lysosomal activity at 10 to 100 uM after 24 hrs by neutral red dye-based assay; format: cell-based; conditions: dose 10-100 µM; method in brief: as §2

Row | SMILES | Activity [1] | Activity [2] | Activity [3] | Activity [4] | inhibition [5] | Activity [6] | Activity [7] | Activity [8] | Activity [9] | Activity [10]
1 | CC/C=C/C=C/C=C/C=C\CCCCOC(=O)[C@H](O)C(C)C | Non-Toxic | Non-Toxic | Non-Toxic | Non-Toxic | Active |  |  |  |  | 
2 | CC/C=C/C=C/C=C/C=C/[C@@H]1CCC(=O)O1 |  |  |  |  | Active | Toxic | Toxic | Toxic | Toxic | 
3 | COc1ccc(C[C@H]2COC(=O)[C@@H]2Cc2ccc(OC)c(OC)c2)cc1OC |  |  |  |  |  |  | Non-Toxic |  |  | Non-Toxic
4 | CC/C=C/C=C/C=C/C=C\CCCCOC(=O)[C@H](OC(C)=O)C(C)C | Non-Toxic | Non-Toxic | Non-Toxic | Non-Toxic |  |  |  |  |  | 
